Laboratory results published in ChEMBL document CHEMBL1127085, “Derivatives of 2-(dipropylamino)tetralin: effect of the C8-substituent on the interaction with 5-HT1A receptors” (J Med Chem, 1993).

Columns and labels:
[1] = target: T1, 5-hydroxytryptamine receptor 1A (Rattus norvegicus, UniProt P19327); assay: Binding affinity of 5-hydroxytryptamine 1A receptor using [3H]-8-OH-DPAT as radioligand.
T1 sequence (P19327 whole entry): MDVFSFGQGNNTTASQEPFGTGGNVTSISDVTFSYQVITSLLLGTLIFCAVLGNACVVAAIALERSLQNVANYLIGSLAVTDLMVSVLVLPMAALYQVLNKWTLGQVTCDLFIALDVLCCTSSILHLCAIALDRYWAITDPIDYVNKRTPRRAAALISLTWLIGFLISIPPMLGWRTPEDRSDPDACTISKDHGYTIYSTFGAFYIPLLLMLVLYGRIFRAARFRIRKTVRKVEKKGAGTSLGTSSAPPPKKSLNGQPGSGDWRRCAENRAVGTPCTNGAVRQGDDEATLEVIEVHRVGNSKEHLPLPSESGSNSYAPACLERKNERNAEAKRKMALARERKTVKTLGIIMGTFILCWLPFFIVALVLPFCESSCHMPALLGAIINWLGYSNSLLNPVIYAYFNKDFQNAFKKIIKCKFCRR
Method in brief: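 Membranes from cortex and hippocampus of male Sprague-Dawley rats, pooled from at least six rats, preincubated with 10 µM pargyline. Assay used 2 nM [3H]-8-OH-DPAT, test compound at 1-300 nM and 5 mg/mL tissue in 50 mM Tris-HCl with 4.0 mM CaCl2 and 5.7 mM ascorbate, pH 7.5. Incubated 10 min at 37 °C, filtered on GF/B, scintillation counted.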

Rattus norvegicus [2] = assay: Induction of clear-cut 5-HT motor syndrome in reserpine (5 mg/kg, sc) pretreated rats at the dose of 10 micro mol/kg; format: functional
[3] = target: T2, 5-hydroxytryptamine receptor 1A (Rattus norvegicus) (UniProt P19327); assay: Induction of clear-cut 5-HT motor syndrome in reserpine (5 mg/kg, sc) pretreated rats at the dose of 32 micro mol/kg; format: functional, organism-based
T2 sequence (whole entry): T1 sequence (P19327 whole entry)

[4] = target: T2, 5-hydroxytryptamine receptor 1A (Rattus norvegicus); assay: Effect of 5-HT accumulation in rat hippocampus at the dose of 32 umol/kg (p<0.01); format: functional, tissue-based
Method in brief: (§1)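 Test compound given sc in 0.9% NaCl. NSD 1015 (287 µmol/kg sc) given 30 min later to inhibit aromatic L-amino acid decarboxylase; rats decapitated after a further 30 min. Hippocampus and striatum stored at -40 °C for up to 1 week. Perchloric acid homogenates with α-methyl-5-hydroxytryptophan internal standard; 5-HTP and DOPA measured by HPLC-EC. Percent of control, means ± SEM; ANOVA with Tukey test.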

Rattus norvegicus [5] = assay: Change in body temperature of rats upon administration after 30 minutes; format: functional
Method in brief: (§2)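 Colonic temperature taken with an electrical thermometer probe 3.5 cm deep, before and 30 min after sc injection in saline. Change reported in °C as mean ± SEM; animal numbers as in the cage-leaving test. ANOVA with Tukey test.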

[6] = target: T2, 5-hydroxytryptamine receptor 1A (Rattus norvegicus); assay: Number of rats displaying the 5-HT syndrome or leaving the cage out of the number of rats tested; format: functional
[7] = target: T3, Dopamine receptor (Rattus norvegicus) (UniProt P25115+P19020+P30729+P18901+P61169); assay: Effect of accumulation of DOPA in rat striatum at the dose of 32 umol/kg; format: functional, tissue-based; method in brief: as §1
[8] = target: T2, 5-hydroxytryptamine receptor 1A (Rattus norvegicus); assay: 5-HT (serotonin) turnover in rat hippocampus (p<0.05); format: functional, tissue-based
Method in brief: (§3)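 Rats dosed sc (screening dose typically 32 µmol/kg, in 0.9% NaCl, 2 mL/kg); decapitated 5-10 min after the 30-min rating, […]. Hippocampus dissected and frozen. 5-HIAA/5-HT ratio measured by HPLC with electrochemical detection (+0.85 V) after perchloric acid homogenisation. Reported as percent of saline control, mean ± SEM, n = 4-6 per group; ANOVA with Tukey test.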

[9] = target: T3, Dopamine receptor (Rattus norvegicus); assay: Dopamine (DA) turnover in rat corpus striatum; format: functional, tissue-based
Method in brief: (§4)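 Rats given compound sc in 0.9% NaCl (screening dose typically 32 µmol/kg); decapitated about 30 min after dosing. Hippocampus and corpus striatum dissected and frozen. Perchloric acid homogenates analysed by HPLC with electrochemical detection. Turnover taken as 5-HIAA/5-HT or DOPAC/DA, expressed as percent of saline control. Means ± SEM; n = 5-7 controls, 4-6 treated. ANOVA with Tukey test.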

[10] = target: T2, 5-hydroxytryptamine receptor 1A (Rattus norvegicus); assay: Induction of clear-cut 5-HT motor syndrome in normal rats at the dose of 32 micro mol/kg; format: functional
Rattus norvegicus [11] = assay: Antagonistic effect on 5-HT syndrome or behavior of rat induced by (R)-8-hydroxy-DPAT at the dose of 32 and 1.0 umol/kg; format: functional
Method in brief: (§5)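 Compound (32 µmol/kg sc) or saline injected 10 min before (R)-8-OH-DPAT (1.0 µmol/kg sc). Flat body posture, forepaw treading and hindlimb abduction scored during 30 min of observation. Results as number of rats showing the behaviour out of number tested; Fisher's exact probability test.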

Rattus norvegicus [12] = assay: Antagonistic effect on body temperature of rat induced by (R)-1 at the dose of 32 and 1.0 umol/kg of compound (R)-1; format: functional
Method in brief: (§6)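 Compound (32 µmol/kg sc) or saline injected 10 min before (R)-8-OH-DPAT (1.0 µmol/kg sc). Colonic temperature taken before injection and 30 min later; result is the change from the preinjection value. One-way ANOVA with Tukey HSD test.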

Rattus norvegicus [13] = assay: Antagonistic effect on 5-HT syndrome or behavior of rat at the dose of 32 umol/kg with saline; format: functional; method in brief: as §5
Rattus norvegicus [14] = assay: Antagonistic effect on body temperature of rat induced by (R)-1 at the dose of 32 umol/kg with saline; format: functional; method in brief: as §6
[15] = target: T2, 5-hydroxytryptamine receptor 1A (Rattus norvegicus); assay: 5-HT (serotonin) turnover in rat hippocampus; format: functional, tissue-based; method in brief: as §4
[16] = target: T2, 5-hydroxytryptamine receptor 1A (Rattus norvegicus); assay: Antagonistic effect on 5-HT syndrome or behavior of rat induced by (R)-1 at the dose of 32 and 1.0 umol/kg of compound (R)-1; format: functional; method in brief: as §5
Rattus norvegicus [17] = assay: Induction of clear-cut 5-HT motor syndrome in normal rats at the dose of 32 umol/kg; format: functional
Rattus norvegicus [18] = assay: Change in body temperature of rats upon administration after 30 minutes (p<0.01); format: functional; method in brief: as §2
Rattus norvegicus [19] = assay: Induction of clear-cut 5-HT motor syndrome in normal rats at the dose of 32 uM/Kg; format: functional
[20] = target: T2, 5-hydroxytryptamine receptor 1A (Rattus norvegicus); assay: Induction of clear-cut 5-HT motor syndrome in reserpine (5 mg/Kg, sc) pretreated rats at the dose of 32 uM/Kg; format: functional, organism-based
Rattus norvegicus [21] = assay: Induction of clear-cut 5-HT motor syndrome in normal rats at the dose of 10 uM/Kg; format: functional
Rattus norvegicus [22] = assay: Induction of clear-cut 5-HT motor syndrome in reserpine (5 mg/Kg, sc) pretreated rats at the dose of 10 uM/Kg; format: functional
Rattus norvegicus [23] = assay: Induction of clear-cut 5-HT motor syndrome in reserpine (5 mg/Kg, sc) pretreated rats at the dose of 1 uM/Kg; format: functional
Rattus norvegicus [24] = assay: Induction of clear-cut 5-HT motor syndrome in normal rats at the dose of 1 uM/Kg; format: functional
[25] = target: T2, 5-hydroxytryptamine receptor 1A (Rattus norvegicus); assay: 5-HT (serotonin) turnover in rat hippocampus (p<0.01); format: functional, tissue-based; method in brief: as §3
Rattus norvegicus [26] = assay: Effect of DOPA accumulation in rat striatum at the dose of 32 umol/kg (p<0.1); format: functional; method in brief: as §1
Rattus norvegicus [27] = assay: Induction of clear-cut 5-HT motor syndrome in normal rats at the dose of 30 micro mol/kg; format: functional
Rattus norvegicus [28] = species: Rattus norvegicus; assay: Dopamine (DA) turnover in rat corpus striatum (p<0.05); format: functional; method in brief: as §4
Rattus norvegicus [29] = species: Rattus norvegicus; assay: Dopamine (DA) turnover in rat corpus striatum (p<0.01); format: functional; method in brief: as §4
Rattus norvegicus [30] = assay: Effect of DOPA accumulation in rat striatum at the dose of 32 umol/kg; format: functional; method in brief: as §1
Rattus norvegicus [31] = assay: Effect of DOPA accumulation in rat striatum at the dose of 0.32 umol/kg (p<0.01); format: functional; method in brief: as §1
Rattus norvegicus [32] = assay: Induction of clear-cut 5-HT motor syndrome in normal rats at the dose of 10 micro mol/kg; format: functional
Rattus norvegicus [33] = assay: Effect of accumulation of DOPA in rat striatum at the dose of 0.32 umol/kg (p<0.01); format: functional; method in brief: as §1

Compound	Ki [1] [nM]	Behavioral effect [3]	Temperature (Rattus norvegicus [5])	No. of rats [6]	Turnover [9]	Turnover [15]	further results
C#Cc1cccc2c1CC(N(CCC)CCC)CC2 (racemic)	4						Behavioral effect (Rattus norvegicus [2]): 1
CCCN(CCC)[C@H]1CCc2cccc(CO)c2C1	130	0	-2.2	0	121		Accumulation [4]: 58; Accumulation [7]: 101; Turnover [8]: 75; Behavioral effect [10]: 4
CCCN(CCC)[C@H]1CCc2c(F)ccc(O)c2C1							Effect (Rattus norvegicus [11]): 0; Temperature (Rattus norvegicus [12]): -0.76; Effect (Rattus norvegicus [13]): 0; Temperature (Rattus norvegicus [14]): -0.02
CCCN(CCC)[C@H]1CCc2cccc(-c3ccccc3)c2C1		0	0.6	4	99	98	Temperature (Rattus norvegicus [12]): -2.58; Behavioral effect [10]: 0; Effect [16]: 4
CCCN(CCC)[C@H]1CCc2cccc(OS(=O)(=O)C(F)(F)F)c2C1			0.5	1	104	84	Behavioral effect (Rattus norvegicus [17]): 0; Temperature (Rattus norvegicus [12]): -3.18; Effect [16]: 4
CCCN(CCC)[C@@H]1CCc2cccc(-c3ccccc3)c2C1		0		3	85	98	Temperature (Rattus norvegicus [12]): -3.68; Temperature (Rattus norvegicus [18]): 0.3; Behavioral effect [10]: 0; Effect [16]: 4
CCCN(CCC)[C@@H]1CCc2cccc(C(=O)c3ccccc3)c2C1	4.6		-3.3	0	122	74	Accumulation [4]: 56; Behavioral effect (Rattus norvegicus [19]): 4; Behavioral effect [20]: 4; Accumulation [7]: 69
CCCN(CCC)C1CCc2cccc(C#N)c2C1 (racemic)	26						Behavioral effect [20]: 3
CCCN(CCC)[C@H]1CCc2cccc(C(=O)OC)c2C1			-2.5	0	98	59	Behavioral effect (Rattus norvegicus [21]): 4; Behavioral effect (Rattus norvegicus [22]): 4
CCCN(CCC)[C@H]1CCc2cccc(C(C)=O)c2C1			-2.1	0	111	71	Behavioral effect (Rattus norvegicus [23]): 4; Behavioral effect (Rattus norvegicus [24]): 4
CCCN(CCC)C1CCc2cccc(C(C)=O)c2C1 (racemic)	0.9						Behavioral effect (Rattus norvegicus [23]): 4
C#Cc1cccc2c1C[C@H](N(CCC)CCC)CC2	22	4		0	78		Accumulation [4]: 43; Turnover [25]: 73; Accumulation (Rattus norvegicus [26]): 50; Accumulation [7]: 59; Temperature (Rattus norvegicus [18]): -1.6; Behavioral effect [10]: 4
CCCN(CCC)[C@@H]1CCc2cccc(C(C)=O)c2C1			-2.8	0	106	68	Behavioral effect (Rattus norvegicus [23]): 4; Behavioral effect (Rattus norvegicus [24]): 4
CCCN(CCC)[C@H]1CCc2cccc(C)c2C1		0		0	80	79	Accumulation [4]: 64; Accumulation [7]: 119; Temperature (Rattus norvegicus [18]): -2.3; Behavioral effect [10]: 4
CCCN(CCC)C1CCc2cccc(C(N)=O)c2C1 (racemic)	6						Behavioral effect [20]: 4
CCCCC(=O)c1cccc2c1CC(N(CCC)CCC)CC2 (racemic)	19						Behavioral effect [20]: 4
CCCN(CCC)[C@H]1CCc2cccc(C#N)c2C1	37						Behavioral effect [20]: 4
CCCN(CCC)C1CCc2cccc(OS(=O)(=O)C(F)(F)F)c2C1 (racemic)		0					
CCCN(CCC)[C@H]1CCc2cccc(OC)c2C1			-1.5	0	79		Turnover [8]: 80; Behavioral effect [10]: 4
CCCN(CCC)C1CCc2cccc(C)c2C1 (racemic)	42						
CCCN(CCC)[C@@H]1CCc2cccc(OC)c2C1				0			Turnover [25]: 66; Behavioral effect (Rattus norvegicus [27]): 4; Temperature (Rattus norvegicus [18]): -1.5; Turnover (Rattus norvegicus [28]): 70
CCCN(CCC)[C@@H]1CCc2cccc(C#N)c2C1	19						Behavioral effect (Rattus norvegicus [22]): 3
CCCN(CCC)[C@H]1CCc2ccccc2C1		0		5		104	Temperature (Rattus norvegicus [18]): -1.6; Turnover (Rattus norvegicus [29]): 62; Behavioral effect [10]: 5
CCCN(CCC)C1CCc2cccc(-c3ccccc3)c2C1 (racemic)	12	0					
C#Cc1cccc2c1C[C@@H](N(CCC)CCC)CC2	16	4		0	82		Accumulation [4]: 31; Turnover [25]: 66; Accumulation [7]: 95; Temperature (Rattus norvegicus [18]): -2.8; Behavioral effect [10]: 4
CCCN(CCC)[C@@H]1CCc2cccc(C(=O)OC)c2C1			-2.3	0	90	63	Behavioral effect (Rattus norvegicus [21]): 4; Behavioral effect (Rattus norvegicus [22]): 4
CCCN(CCC)[C@@H]1CCc2ccccc2C1		4		4			Behavioral effect (Rattus norvegicus [17]): 4; Turnover [25]: 51; Temperature (Rattus norvegicus [18]): -1.4; Turnover (Rattus norvegicus [29]): 77
CCCN(CCC)C1CCc2cccc(C(=O)c3ccccc3)c2C1 (racemic)	2.8						
CCCN(CCC)C1CCc2cccc(C(=O)OC)c2C1 (racemic)	2.4						Accumulation (Rattus norvegicus [30]): 59; Behavioral effect [20]: 4; Accumulation [7]: 81
CCCN(CCC)[C@H]1CCc2cccc(O)c2C1				0	106		Accumulation (Rattus norvegicus [31]): 94; Behavioral effect (Rattus norvegicus [32]): 4; Behavioral effect (Rattus norvegicus [2]): 5; Accumulation (Rattus norvegicus [33]): 94; Turnover [8]: 72; Temperature (Rattus norvegicus [18]): -2
